Results as given in ChEMBL document CHEMBL4152209, “Synthesis of 7β-hydroxy-8-ketone opioid derivatives with antagonist activity at mu- and delta-opioid receptors” (Eur J Med Chem, 2018).
Calls of active or inactive are those of the source. The calls are words filed in the database; no cut-off is given here.

What was measured:
[1] = molecular target: T1, Delta-type opioid receptor (Homo sapiens, UniProt P41143); test: Displacement of [3H]diprenorphine from human DOR expressed in African green monkey COS1 cell membranes at 1 uM incubated for 1 hr by scintillation counting method
[2] = molecular target: T1, Delta-type opioid receptor; test: Displacement of [3H]diprenorphine from human DOR expressed in African green monkey COS1 cell membranes at 10 uM incubated for 1 hr by scintillation counting method
Mu-type opioid receptor [3] = molecular target: T2, Mu-type opioid receptor (Homo sapiens, UniProt P35372); test: Displacement of [3H]diprenorphine from human MOR expressed in African green monkey COS1 cell membranes incubated for 1 hr by scintillation counting method
[4] = molecular target: T1, Delta-type opioid receptor; test: Displacement of [3H]diprenorphine from human DOR expressed in African green monkey COS1 cell membranes incubated for 1 hr by scintillation counting method
How it was run: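 hDOR membranes from stably transfected cells, diluted in 50 mM Tris-HCl pH 7.4 with 1 mM EDTA, were incubated with 1 nM [3H]diprenorphine (KD 1.1 nM; Bmax 4.7 pmol/mg) and competitor (1 × 10⁻⁷ to 5 × 10⁻⁵ M) for 1 h at 23 °C. Samples were then filtered on PEI-soaked GF/B and counted by scintillation. Ki was derived from KD; three experiments in triplicate.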

[5] = molecular target: T1, Delta-type opioid receptor; test: Agonist activity at human DOR expressed in African green monkey COS1 cell membranes assessed as stimulation of [35S]GTPgS binding at 20 uM by scintillation counting method; type: functional
How it was run: (§1)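 Membranes (5 µg) from stably transfected cells expressing hMOR or hDOR were incubated 1 h at 23 °C in 50 mM Tris-HCl pH 7.3 with 5 mM MgCl₂, 100 mM NaCl, 1 mM EDTA, 30 µM GDP and 0.2 nM [35S]GTPγS. Reference opioids were used at 1 or 10 µM and test ligands at 20 or 50 µM. Nonspecific binding was taken with 10 µM GTP. Samples were filtered and counted; three experiments in triplicate.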

[6] = molecular target: T1, Delta-type opioid receptor; test: Agonist activity at human DOR expressed in African green monkey COS1 cell membranes assessed as stimulation of [35S]GTPgS binding at 50 uM by scintillation counting method; type: functional; how it was run: as §1
Mu-type opioid receptor [7] = molecular target: T2, Mu-type opioid receptor; test: Antagonist activity at human MOR expressed in African green monkey COS1 cell membranes assessed as inhibition of DAMGO-induced [35S]GTPgS binding at 20 uM by scintillation counting method; type: functional
How it was run: (§2)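 Antagonism in [35S]GTPγS binding used 5 µg of hMOR or hDOR transfected-cell membranes, 1 h at 23 °C, in Tris-HCl pH 7.3 with MgCl₂, NaCl, EDTA, 30 µM GDP and 0.2 nM [35S]GTPγS. Test ligands at 20 or 50 µM were co-incubated with DAMGO (1 µM, MOR) or SNC80 (DOR). Read by filtration and scintillation; n=3 in triplicate.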

Mu-type opioid receptor [8] = molecular target: T2, Mu-type opioid receptor; test: Antagonist activity at human MOR expressed in African green monkey COS1 cell membranes assessed as inhibition of DAMGO-induced [35S]GTPgS binding at 50 uM by scintillation counting method; type: functional; how it was run: as §2
[9] = molecular target: T1, Delta-type opioid receptor; test: Antagonist activity at human DOR expressed in African green monkey COS1 cell membranes assessed as inhibition of SNC80-induced [35S]GTPgS binding at 50 uM by scintillation counting method; type: functional; how it was run: as §2
HEK293 = test: Toxicity in HEK293 cells assessed as reduction in cell viability at <100 uM incubated for 24 hrs by cell-titer Glo reagent based assay; details: human, hek293, 24 h
How it was run: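 HEK-293 cells, 9000 per well, were switched to Opti-MEM and exposed to compound (0.1–100 µM) for 24 h. Viability was read as lysate ATP by CellTiter-Glo luminescence.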

Mu-type opioid receptor [10] = molecular target: T2, Mu-type opioid receptor; details: at 1 µM
Mu-type opioid receptor [11] = molecular target: T2, Mu-type opioid receptor; details: at 10 µM
[12] = molecular target: Kappa-type opioid receptor (Homo sapiens) (UniProt P41145); details: at 1 µM
[13] = molecular target: Kappa-type opioid receptor (Homo sapiens) (UniProt P41145); details: at 10 µM

T1 sequence (P41143 whole entry): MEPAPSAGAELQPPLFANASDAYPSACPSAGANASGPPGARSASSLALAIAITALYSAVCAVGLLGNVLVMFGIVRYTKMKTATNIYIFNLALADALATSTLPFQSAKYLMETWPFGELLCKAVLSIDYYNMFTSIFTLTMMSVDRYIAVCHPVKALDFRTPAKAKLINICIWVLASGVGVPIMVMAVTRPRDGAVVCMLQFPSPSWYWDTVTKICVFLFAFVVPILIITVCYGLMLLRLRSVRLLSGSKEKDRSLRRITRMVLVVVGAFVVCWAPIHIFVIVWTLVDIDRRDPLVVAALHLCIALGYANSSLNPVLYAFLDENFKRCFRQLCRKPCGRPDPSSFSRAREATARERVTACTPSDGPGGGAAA
Kappa-type opioid receptor (Homo sapiens), sequence (P41145 whole entry): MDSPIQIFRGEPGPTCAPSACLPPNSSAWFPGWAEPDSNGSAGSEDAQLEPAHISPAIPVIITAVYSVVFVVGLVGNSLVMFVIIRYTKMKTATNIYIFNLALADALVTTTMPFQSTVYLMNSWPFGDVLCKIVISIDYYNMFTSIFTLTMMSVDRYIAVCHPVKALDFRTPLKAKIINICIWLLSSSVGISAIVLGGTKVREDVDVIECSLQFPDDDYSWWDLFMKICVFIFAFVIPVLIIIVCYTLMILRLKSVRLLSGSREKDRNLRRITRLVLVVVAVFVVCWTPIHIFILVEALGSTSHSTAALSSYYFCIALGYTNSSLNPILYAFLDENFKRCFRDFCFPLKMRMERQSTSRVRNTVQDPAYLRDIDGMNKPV
T2 sequence (P35372 whole entry): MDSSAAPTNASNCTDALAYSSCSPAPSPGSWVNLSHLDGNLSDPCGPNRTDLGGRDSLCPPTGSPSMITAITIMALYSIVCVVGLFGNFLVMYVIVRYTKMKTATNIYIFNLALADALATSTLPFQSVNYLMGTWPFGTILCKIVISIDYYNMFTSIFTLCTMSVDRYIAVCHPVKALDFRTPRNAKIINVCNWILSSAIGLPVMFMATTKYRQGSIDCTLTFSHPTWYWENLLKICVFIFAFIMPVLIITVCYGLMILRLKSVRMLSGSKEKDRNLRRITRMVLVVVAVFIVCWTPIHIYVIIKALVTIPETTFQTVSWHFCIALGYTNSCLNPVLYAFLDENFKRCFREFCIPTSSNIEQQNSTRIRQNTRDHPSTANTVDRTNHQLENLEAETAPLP

Work on `COC(=O)N1CC[C@]23c4c5ccc(O)c4O[C@H]2[C@@H](O)[C@H](O)C(=O)[C@H]3[C@H]1C5` yielded an inhibition [1] of 24%, an inhibition [2] of 63% and a Ki (Mu-type opioid receptor [3]) of 1.08 to 2.58 µM. For the same compound, the Ki [4] was 1.13 to 1.83 µM, the Activity [5] was “inactive” and the Activity [6] was “inactive”. The inhibition (Mu-type opioid receptor [7]) was “Active”, the inhibition (Mu-type opioid receptor [8]) was “Active” and the inhibition [9] was “Active”. The Activity (HEK293) was “Non-Toxic”, the inhibition (Mu-type opioid receptor [10]) was 8% and the inhibition (Mu-type opioid receptor [11]) was 48%. It also gave an inhibition [12] of 6% and an inhibition [13] of 21%.

`COC(=O)N1CC[C@]23c4c5ccc(O)c4O[C@H]2[C@@H](O)C=C[C@H]3[C@H]1C5` gave an inhibition [1] of 21%, an inhibition [2] of 59% and a Ki (Mu-type opioid receptor [3]) of 0.814 to 1.72 µM. For the same compound, the Ki [4] was 1.69 to 2.63 µM, the Activity [5] was “inactive” and the Activity [6] was “inactive”. The inhibition (Mu-type opioid receptor [7]) was “Active”, the inhibition (Mu-type opioid receptor [8]) was “Active” and the inhibition [9] was “Active”. The Activity (HEK293) was “Non-Toxic”, the inhibition (Mu-type opioid receptor [10]) was 16% and the inhibition (Mu-type opioid receptor [11]) was 58%. The inhibition [12] was 7% and the inhibition [13] was 27%.

`COC(=O)N1CC[C@]23c4c5ccc(OC(C)=O)c4O[C@H]2[C@@H](OC(C)=O)C=C[C@H]3[C@H]1C5` gave an inhibition [1] of 1%, an inhibition [2] of 9% and an inhibition (Mu-type opioid receptor [10]) of 1%. For the same compound, the inhibition (Mu-type opioid receptor [11]) was 3%, the inhibition [12] was 0% and the inhibition [13] was 1%.

Compound `COC(=O)N1CC[C@]23c4c5ccc(OC)c4O[C@H]2[C@@H](OC)C=C[C@H]3[C@H]1C5` has an inhibition [1] of 2%, an inhibition [2] of 10% and an inhibition (Mu-type opioid receptor [10]) of 3%. For the same compound, the inhibition (Mu-type opioid receptor [11]) was 11%, the inhibition [12] was 6% and the inhibition [13] was 2%.

With `C[C@@H](NC(=O)[C@@H](N)Cc1ccc(O)cc1)C(=O)NCC(=O)N(C)[C@@H](Cc1ccccc1)C(=O)NCCO` the inhibition (Mu-type opioid receptor [10]) was 67% and the inhibition (Mu-type opioid receptor [11]) was 85%.

`Oc1ccc2c3c1O[C@H]1c4[nH]c5ccccc5c4C[C@@]4(O)[C@@H](C2)N(CC2CC2)CC[C@]314` showed an inhibition [1] of 94% and an inhibition [2] of 94%.

For `CN1CC[C@]23c4c5ccc(O)c4O[C@H]2[C@@H](O)C=C[C@H]3[C@H]1C5`, the inhibition [1] was 31%, the inhibition [2] was 63% and the Activity [5] was “Active”. The Activity [6] was “Active”.

In the case of `COC(=O)N1CC[C@]23c4c5ccc(OC)c4O[C@H]2[C@@H](OC)[C@H](O)C(=O)[C@H]3[C@H]1C5`, the inhibition [1] is reported as 5%, the inhibition [2] is reported as 19% and the Activity (HEK293) is reported as “Non-Toxic”. For the same compound, the inhibition (Mu-type opioid receptor [10]) was 5%, the inhibition (Mu-type opioid receptor [11]) was 5% and the inhibition [12] was 5%. For the same compound, the inhibition [13] was 0%.

`COC(=O)N1CC[C@]23c4c5ccc(OC(C)=O)c4O[C@H]2[C@@H](OC(C)=O)[C@H](O)C(=O)[C@H]3[C@H]1C5` was tested, and the inhibition [1] was 22%, the inhibition [2] was 51% and the Activity (HEK293) was “Non-Toxic”. For the same compound, the inhibition (Mu-type opioid receptor [10]) was 7%, the inhibition (Mu-type opioid receptor [11]) was 9% and the inhibition [12] was 4%. The inhibition [13] was 8%.
